Tests used:
[1] = molecular target: T1, Dual specificity tyrosine-phosphorylation-regulated kinase 2 (Homo sapiens) (UniProt Q92630); assay: Inhibition of DYRK2 at 1 uM
T1 sequence (whole entry): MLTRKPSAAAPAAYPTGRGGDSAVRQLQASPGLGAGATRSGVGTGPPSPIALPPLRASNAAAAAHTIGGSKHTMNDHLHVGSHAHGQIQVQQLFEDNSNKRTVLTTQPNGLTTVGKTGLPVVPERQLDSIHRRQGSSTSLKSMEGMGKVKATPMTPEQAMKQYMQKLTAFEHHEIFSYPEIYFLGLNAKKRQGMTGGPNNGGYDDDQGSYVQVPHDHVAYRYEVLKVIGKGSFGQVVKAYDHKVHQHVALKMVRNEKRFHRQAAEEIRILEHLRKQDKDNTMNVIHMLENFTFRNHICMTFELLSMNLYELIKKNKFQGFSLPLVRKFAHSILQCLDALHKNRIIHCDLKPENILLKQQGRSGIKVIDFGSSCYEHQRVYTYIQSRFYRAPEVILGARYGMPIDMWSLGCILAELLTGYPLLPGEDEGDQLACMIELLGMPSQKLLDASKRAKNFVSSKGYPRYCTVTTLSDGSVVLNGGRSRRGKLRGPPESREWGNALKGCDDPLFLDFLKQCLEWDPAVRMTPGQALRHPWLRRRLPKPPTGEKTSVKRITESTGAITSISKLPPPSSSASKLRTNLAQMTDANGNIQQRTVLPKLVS

[2] = molecular target: T2, Serine/threonine-protein kinase PLK4 (Homo sapiens) (UniProt O00444); assay: Inhibition of PLK4 at 1 uM
T2 sequence (whole entry): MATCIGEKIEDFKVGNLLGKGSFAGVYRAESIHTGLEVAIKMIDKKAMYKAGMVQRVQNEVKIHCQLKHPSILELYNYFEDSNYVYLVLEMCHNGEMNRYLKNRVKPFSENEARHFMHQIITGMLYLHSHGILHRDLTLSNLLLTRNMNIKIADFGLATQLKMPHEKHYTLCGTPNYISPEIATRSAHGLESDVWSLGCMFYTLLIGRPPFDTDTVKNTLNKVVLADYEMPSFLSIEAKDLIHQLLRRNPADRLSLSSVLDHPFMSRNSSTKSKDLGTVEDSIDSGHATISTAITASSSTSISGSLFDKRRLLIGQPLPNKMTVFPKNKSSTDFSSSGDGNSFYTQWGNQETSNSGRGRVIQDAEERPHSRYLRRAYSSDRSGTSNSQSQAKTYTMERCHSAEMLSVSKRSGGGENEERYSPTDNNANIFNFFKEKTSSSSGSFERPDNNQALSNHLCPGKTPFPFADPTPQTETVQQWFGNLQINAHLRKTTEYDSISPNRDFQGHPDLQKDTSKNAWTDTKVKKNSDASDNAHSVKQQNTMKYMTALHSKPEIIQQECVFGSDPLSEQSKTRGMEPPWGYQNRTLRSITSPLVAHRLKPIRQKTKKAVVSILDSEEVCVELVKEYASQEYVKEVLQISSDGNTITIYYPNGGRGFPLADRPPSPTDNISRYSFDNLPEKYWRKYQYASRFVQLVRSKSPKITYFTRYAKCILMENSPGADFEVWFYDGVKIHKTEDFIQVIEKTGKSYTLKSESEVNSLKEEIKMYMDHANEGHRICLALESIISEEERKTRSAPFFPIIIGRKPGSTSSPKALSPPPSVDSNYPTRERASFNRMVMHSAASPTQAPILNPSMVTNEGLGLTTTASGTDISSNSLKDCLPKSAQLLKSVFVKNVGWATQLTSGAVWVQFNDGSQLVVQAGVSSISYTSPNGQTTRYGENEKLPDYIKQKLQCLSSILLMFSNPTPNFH

[3] = molecular target: T3, Hormonally up-regulated neu tumor-associated kinase (Homo sapiens) (UniProt P57058); assay: Inhibition of HUNK at 1 uM
T3 sequence (whole entry): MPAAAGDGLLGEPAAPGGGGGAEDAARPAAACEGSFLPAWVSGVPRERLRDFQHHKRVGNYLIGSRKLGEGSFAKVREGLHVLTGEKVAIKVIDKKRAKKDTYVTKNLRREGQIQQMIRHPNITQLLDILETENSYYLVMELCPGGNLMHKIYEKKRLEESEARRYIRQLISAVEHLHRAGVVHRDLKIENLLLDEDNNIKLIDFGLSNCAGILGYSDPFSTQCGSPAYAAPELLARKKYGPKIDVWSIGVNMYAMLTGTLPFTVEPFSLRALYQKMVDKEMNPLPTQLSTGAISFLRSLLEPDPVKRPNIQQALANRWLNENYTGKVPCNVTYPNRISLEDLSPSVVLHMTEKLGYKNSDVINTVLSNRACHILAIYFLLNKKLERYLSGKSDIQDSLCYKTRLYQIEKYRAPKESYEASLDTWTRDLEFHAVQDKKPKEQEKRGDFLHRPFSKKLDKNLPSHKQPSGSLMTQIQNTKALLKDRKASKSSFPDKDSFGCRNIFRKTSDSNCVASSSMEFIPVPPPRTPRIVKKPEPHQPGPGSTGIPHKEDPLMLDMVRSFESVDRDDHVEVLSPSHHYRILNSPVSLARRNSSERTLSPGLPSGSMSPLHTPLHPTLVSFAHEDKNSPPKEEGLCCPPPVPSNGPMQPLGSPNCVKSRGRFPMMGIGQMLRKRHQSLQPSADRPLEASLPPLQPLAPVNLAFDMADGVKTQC

[4] = molecular target: Epidermal growth factor receptor (Homo sapiens) (UniProt P04626+P00533+Q15303+P21860); assay: Inhibition of EGFR S752-I759del mutant at 1 uM; format: protein assay
How it was run: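 Single-concentration screen using Ambit Bioscience KINOMEscan technology across a panel of 250–400 kinases. Per-kinase inhibition from this screen was summarized as S(90), the fraction of kinases inhibited by more than 90%.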

inhibition [1]	inhibition [2]	inhibition [3]	inhibition [4]	Compound
–	91.7%	–	< 50%	O=C(O)c1ccc(-c2cnc3c(c2)N(Cc2cc(Cl)ccc2C(F)(F)F)CCN3)cc1
–	< 50%	–	< 50%	O=C(c1ccc(-c2cnc3c(c2)N(Cc2cc(Cl)ccc2C(F)(F)F)CCN3)cc1)N1CCCCC1
–	73.8%	–	< 50%	COC1CCN(C(=O)c2ccc(-c3cnc4c(c3)N(Cc3cc(Cl)ccc3C(F)(F)F)CCN4)cc2)CC1
–	92.4%	–	< 50%	O=C(c1ccc(-c2cnc3c(c2)N(Cc2cc(Cl)ccc2C(F)(F)F)CCN3)cc1)N1CCC(N2CCCC2)CC1

Further lines, the compound ahead of its results:

Compound	inhibition [1]	inhibition [2]	inhibition [3]	inhibition [4]
CC(=O)N1CCN(c2cc(-c3cnc4c(c3)N(Cc3cc(Cl)ccc3C(F)(F)F)CCN4)ccn2)CC1	< 50%	< 50%	< 50%	< 50%
CN1CCN(c2ccc(-c3cnc4c(c3)N(Cc3cc(Cl)ccc3C(F)(F)F)CCN4)cn2)CC1	< 50%	< 50%	< 50%	< 50%
CN1CCN(c2ccc(-c3cnc4c(c3)N(Cc3cc(F)ccc3F)CCN4)cn2)CC1	< 50%	< 50%	< 50%	< 50%
CN1CCN(c2ccc(-c3cnc4c(c3)N(Cc3cc(Cl)ccc3Cl)CCN4)cn2)CC1	< 50%	< 50%	< 50%	< 50%
CN1CCN(c2ccc(-c3cnc4c(c3)N(Cc3c(F)ccc(F)c3Cl)CCN4)cn2)CC1	< 50%	< 50%	< 50%	< 50%
FC(F)(F)c1ccc(Cl)cc1CN1CCNc2ncc(-c3ccnc(N4CCNCC4)c3)cc21	< 50%	< 50%	< 50%	< 50%
